In ChEMBL document CHEMBL4130456 (ACS Med Chem Lett, 2017):
pIC50: −log10 of the molar value. In brackets after ≈: the same amount, converted by molar mass.

Experiments:
[1] = target: T1, Phosphatidylinositol 4,5-bisphosphate 3-kinase catalytic subunit beta isoform (Homo sapiens, UniProt P42338); assay: Inhibition of recombinant PI3Kbeta (unknown origin) using phosphatidyl inositol/n-Octyl-glucoside as substrate measured after 60 mins by KinaseGlo assay
[2] = target: Phosphatidylinositol 4,5-bisphosphate 3-kinase catalytic subunit gamma isoform (Homo sapiens, UniProt P48736); assay: Inhibition of PI3Kgamma (unknown origin) using phosphatidyl inositol as substrate measured after 30 mins by Alexa Fluor647-labelled ADP tracer based TR-FRET assay
Phosphatidylinositol 4,5-bisphosphate 3-kinase catalytic subunit gamma isoform, sequence (P48736 whole entry, canonical isoform): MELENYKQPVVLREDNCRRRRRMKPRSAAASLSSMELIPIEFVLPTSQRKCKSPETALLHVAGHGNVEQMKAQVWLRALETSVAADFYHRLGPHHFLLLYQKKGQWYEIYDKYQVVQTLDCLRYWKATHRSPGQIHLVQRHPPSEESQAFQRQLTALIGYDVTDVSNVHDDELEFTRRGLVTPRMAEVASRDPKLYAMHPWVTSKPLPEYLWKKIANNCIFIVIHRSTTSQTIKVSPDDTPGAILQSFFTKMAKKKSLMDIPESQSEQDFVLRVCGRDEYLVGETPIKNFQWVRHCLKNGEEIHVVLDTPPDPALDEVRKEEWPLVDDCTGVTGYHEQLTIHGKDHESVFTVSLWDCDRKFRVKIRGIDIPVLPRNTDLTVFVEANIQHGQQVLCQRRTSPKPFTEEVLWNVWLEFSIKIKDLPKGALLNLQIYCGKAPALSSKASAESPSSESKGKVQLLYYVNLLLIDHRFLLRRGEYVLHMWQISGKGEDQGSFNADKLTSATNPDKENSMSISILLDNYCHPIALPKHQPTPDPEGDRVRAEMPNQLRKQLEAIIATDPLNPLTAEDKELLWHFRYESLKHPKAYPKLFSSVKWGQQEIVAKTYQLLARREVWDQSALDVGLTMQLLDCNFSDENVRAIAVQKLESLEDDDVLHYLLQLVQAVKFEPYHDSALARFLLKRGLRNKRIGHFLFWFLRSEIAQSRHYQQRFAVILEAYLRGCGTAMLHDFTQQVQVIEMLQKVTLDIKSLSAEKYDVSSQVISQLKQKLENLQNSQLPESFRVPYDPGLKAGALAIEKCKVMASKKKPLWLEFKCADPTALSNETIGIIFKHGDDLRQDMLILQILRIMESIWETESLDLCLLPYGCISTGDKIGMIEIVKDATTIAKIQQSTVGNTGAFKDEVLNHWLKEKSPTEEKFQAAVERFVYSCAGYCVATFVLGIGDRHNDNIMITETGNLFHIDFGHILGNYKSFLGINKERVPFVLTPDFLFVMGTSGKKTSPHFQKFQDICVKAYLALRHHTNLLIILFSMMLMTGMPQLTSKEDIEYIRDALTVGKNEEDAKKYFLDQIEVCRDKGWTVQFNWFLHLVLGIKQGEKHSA

[3] = target: T2, Phosphatidylinositol 4,5-bisphosphate 3-kinase catalytic subunit delta isoform (Homo sapiens, UniProt O00329); assay: Inhibition of PI3Kdelta (unknown origin) using phosphatidyl inositol as substrate measured after 60 mins by Alexa Fluor647-labelled ADP tracer based TR-FRET assay
T2 sequence (O00329 whole entry): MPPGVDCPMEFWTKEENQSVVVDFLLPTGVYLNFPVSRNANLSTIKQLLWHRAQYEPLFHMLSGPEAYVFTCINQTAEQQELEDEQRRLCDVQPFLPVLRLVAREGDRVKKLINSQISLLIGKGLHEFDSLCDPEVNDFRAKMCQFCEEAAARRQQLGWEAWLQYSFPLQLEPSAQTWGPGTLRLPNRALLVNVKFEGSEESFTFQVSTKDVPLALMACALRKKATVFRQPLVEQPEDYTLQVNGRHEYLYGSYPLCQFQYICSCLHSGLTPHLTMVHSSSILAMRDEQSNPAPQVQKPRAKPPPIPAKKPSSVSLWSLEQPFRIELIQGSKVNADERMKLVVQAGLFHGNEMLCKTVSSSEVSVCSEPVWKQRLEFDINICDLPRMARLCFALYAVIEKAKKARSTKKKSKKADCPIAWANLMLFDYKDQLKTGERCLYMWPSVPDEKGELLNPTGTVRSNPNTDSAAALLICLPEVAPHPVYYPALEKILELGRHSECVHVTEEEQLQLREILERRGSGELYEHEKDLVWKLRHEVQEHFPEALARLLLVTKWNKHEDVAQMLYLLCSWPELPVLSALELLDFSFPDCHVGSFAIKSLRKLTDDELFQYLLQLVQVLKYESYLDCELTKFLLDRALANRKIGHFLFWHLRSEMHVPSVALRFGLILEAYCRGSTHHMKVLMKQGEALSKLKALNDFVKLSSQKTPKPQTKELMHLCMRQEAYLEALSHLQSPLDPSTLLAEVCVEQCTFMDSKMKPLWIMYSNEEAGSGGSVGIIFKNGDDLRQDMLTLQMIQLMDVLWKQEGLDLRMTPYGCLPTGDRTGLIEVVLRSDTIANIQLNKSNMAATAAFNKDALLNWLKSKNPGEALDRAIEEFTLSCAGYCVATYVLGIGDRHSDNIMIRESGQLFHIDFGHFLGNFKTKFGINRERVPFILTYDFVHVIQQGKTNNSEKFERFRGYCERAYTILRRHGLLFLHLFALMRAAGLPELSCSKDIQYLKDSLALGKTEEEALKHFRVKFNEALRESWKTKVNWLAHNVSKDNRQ

[4] = target: T3, Phosphatidylinositol 4,5-bisphosphate 3-kinase catalytic subunit alpha isoform (Homo sapiens, UniProt P42336); assay: Inhibition of recombinant human myristoylated PI3Kalpha catalytic domain expressed in Rat1 cells assessed as reduction in Akt phosphorylation at […] residue after 1 hr by alpha screen Surefire assay; type: cell-based
T3 sequence (P42336 whole entry, the tested form may be a part, canonical isoform): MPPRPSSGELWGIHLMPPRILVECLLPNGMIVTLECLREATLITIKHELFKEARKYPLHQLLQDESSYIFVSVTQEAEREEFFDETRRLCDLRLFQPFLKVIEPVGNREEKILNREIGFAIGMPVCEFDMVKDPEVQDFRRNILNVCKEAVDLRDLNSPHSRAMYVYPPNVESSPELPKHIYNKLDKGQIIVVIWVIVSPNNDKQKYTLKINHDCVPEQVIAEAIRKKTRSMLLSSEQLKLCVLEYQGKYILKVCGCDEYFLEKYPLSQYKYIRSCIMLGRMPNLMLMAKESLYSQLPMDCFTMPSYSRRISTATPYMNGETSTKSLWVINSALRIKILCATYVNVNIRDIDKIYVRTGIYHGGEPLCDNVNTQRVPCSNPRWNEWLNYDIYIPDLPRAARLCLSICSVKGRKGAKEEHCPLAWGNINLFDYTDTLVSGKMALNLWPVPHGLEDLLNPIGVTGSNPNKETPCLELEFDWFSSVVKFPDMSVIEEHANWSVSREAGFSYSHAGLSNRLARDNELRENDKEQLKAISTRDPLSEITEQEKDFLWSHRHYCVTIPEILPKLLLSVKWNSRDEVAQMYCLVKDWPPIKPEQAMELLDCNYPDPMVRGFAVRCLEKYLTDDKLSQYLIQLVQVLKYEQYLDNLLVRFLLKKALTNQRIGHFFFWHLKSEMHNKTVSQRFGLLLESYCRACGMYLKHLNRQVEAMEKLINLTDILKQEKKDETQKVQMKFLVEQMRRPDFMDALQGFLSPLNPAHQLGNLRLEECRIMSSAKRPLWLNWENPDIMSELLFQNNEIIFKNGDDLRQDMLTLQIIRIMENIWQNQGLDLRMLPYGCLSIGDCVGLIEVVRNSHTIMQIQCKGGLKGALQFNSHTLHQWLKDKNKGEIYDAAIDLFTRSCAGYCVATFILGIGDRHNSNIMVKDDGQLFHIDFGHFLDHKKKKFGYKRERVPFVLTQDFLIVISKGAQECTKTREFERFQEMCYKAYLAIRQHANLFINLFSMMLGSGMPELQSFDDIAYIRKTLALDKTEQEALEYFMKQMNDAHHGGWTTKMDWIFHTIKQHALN

[5] = target: T1, Phosphatidylinositol 4,5-bisphosphate 3-kinase catalytic subunit beta isoform; assay: Inhibition of recombinant human myristoylated PI3Kbeta catalytic domain expressed in Rat1 cells assessed as reduction in Akt phosphorylation at […] residue after 1 hr by alpha screen Surefire assay; type: cell-based
[6] = target: T2, Phosphatidylinositol 4,5-bisphosphate 3-kinase catalytic subunit delta isoform; assay: Inhibition of recombinant human myristoylated PI3Kdelta catalytic domain expressed in Rat1 cells assessed as reduction in Akt phosphorylation at […] residue after 1 hr by alpha screen Surefire assay; type: cell-based
[7] = target: T4, Phosphatidylinositol 4,5-bisphosphate 3-kinase catalytic subunit delta isoform (Mus musculus, UniProt O35904); assay: Inhibition of PI3Kdelta in Balb/c mouse splenocytes assessed as reduction in anti-IgM stimulated CD86 expression pretreated for 1 hr followed by anti-IgM stimulation after 24 hrs by flow cytometric analysis; type: cell-based
T4 sequence (O35904 whole entry): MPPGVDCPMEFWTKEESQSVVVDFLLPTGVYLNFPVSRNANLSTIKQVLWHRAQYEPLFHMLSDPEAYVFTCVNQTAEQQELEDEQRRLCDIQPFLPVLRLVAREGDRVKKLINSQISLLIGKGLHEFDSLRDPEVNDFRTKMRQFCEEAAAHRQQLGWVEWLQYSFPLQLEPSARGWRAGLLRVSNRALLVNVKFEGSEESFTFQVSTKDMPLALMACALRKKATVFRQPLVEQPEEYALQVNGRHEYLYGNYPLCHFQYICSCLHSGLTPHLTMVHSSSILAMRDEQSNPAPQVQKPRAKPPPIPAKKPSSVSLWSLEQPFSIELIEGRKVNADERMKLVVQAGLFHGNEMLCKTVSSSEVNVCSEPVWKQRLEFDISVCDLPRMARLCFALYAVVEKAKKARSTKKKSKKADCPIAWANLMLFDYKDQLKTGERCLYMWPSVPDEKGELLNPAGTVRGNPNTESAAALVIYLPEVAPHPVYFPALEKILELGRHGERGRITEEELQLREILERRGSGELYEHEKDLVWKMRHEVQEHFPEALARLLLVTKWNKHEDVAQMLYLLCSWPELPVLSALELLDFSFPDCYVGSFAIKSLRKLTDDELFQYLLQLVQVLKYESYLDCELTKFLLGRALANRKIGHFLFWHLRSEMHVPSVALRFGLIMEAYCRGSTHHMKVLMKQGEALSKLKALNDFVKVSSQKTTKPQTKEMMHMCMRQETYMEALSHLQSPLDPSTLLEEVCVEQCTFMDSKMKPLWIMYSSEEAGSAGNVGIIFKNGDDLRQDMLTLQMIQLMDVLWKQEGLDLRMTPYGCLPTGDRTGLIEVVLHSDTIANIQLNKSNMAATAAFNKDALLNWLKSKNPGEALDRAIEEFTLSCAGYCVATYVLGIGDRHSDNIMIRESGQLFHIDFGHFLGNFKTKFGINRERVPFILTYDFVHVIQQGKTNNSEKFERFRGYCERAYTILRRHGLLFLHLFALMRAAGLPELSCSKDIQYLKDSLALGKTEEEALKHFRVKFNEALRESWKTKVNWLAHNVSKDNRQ

[8] = Inhibition of PI3Kdelta in 50% rat blood assessed as reduction in anti-IgM stimulated CD86 expression pretreated for 1 hr followed by anti-IgM stimulation after 24 hrs by flow cytometric analysis
How it was run: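 Rat 50% whole blood; B cells stimulated with anti-IgM/IL-4; readouts pAKT or CD86.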

[9] = Lipophilicity, log P of the compound by artificial membrane based assay; type: physicochemical
[10] = Intrinsic clearance in rat liver microsomes assessed per mg protein; type: ADME, microsome; conditions: read-out: CLH
[11] = Equilibrium solubility of the compound at pH 6.8 by LC-MS/MS analysis; type: physicochemical; conditions: buffer
How it was run: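 High-throughput equilibrium solubility at pH 6.8, reported in mM.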

[12] = target: T3, Phosphatidylinositol 4,5-bisphosphate 3-kinase catalytic subunit alpha isoform; assay: Inhibition of recombinant PI3Kalpha (unknown origin) using phosphatidyl inositol/n-Octyl-glucoside as substrate measured after 30 mins by KinaseGlo assay

T1 sequence (P42338 whole entry, canonical isoform): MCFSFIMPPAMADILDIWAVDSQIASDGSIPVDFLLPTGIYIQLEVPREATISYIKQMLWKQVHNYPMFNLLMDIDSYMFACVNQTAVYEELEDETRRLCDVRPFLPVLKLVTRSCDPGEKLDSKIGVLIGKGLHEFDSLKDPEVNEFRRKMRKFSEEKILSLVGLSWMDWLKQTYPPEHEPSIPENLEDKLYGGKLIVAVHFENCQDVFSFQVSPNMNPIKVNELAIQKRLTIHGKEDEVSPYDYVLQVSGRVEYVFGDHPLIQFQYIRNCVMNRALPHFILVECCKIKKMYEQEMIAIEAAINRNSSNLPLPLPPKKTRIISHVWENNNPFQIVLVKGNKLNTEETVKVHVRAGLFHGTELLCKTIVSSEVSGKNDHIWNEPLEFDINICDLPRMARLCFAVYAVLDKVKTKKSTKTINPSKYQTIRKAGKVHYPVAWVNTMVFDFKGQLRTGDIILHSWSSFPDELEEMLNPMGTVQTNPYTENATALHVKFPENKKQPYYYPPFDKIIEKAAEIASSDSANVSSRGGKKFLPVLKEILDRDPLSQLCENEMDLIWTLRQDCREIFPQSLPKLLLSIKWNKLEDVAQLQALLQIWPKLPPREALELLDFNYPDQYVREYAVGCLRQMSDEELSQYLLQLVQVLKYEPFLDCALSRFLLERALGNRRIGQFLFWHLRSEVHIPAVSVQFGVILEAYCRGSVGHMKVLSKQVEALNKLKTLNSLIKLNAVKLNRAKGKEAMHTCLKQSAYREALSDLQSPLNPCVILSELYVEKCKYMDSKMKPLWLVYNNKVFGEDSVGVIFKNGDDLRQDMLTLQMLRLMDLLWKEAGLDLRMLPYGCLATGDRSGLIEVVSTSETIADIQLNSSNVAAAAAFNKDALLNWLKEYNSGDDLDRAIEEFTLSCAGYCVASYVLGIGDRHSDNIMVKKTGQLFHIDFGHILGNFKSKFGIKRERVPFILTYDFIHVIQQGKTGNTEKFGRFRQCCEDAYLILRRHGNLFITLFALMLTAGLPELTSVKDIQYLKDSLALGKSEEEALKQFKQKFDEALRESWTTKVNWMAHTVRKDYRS

| pIC50 [1] | pIC50 [2] | pIC50 [3] | pIC50 [4] | pIC50 [5] | pIC50 [6] | pIC50 [7] | pIC50 [8] | logP [9] | microsomal CLint [10] | solubility thermodynamic [11] | pIC50 [12] | SMILES |
| --- | --- | --- | --- | --- | --- | --- | --- | --- | --- | --- | --- | --- |
| 5.88 | < 5.04 | 7.55 | 5.45 | 5.45 | 7.43 | 7.08 | 7.24 | 2.2 | 149 µL/min/mg | 270 µM (≈ 137 µg/mL) | – | COc1ncc(N2CCc3ncnc(O[C@H]4CCN(C(=O)C5CCOCC5)C4)c3C2)cc1C(F)(F)F |
| 6.02 | – | – | 5.13 | 5.10 | – | 7.06 | 7.14 | 2.8 | – | > 1000 µM | – | CCC(=O)N1CC[C@H](Nc2ncnc3c2CN(c2cnc(OC)c(C)c2)CC3)C1 |
| < 5.04 | < 5.04 | 7.19 | < 5.00 | < 5.00 | 5.58 | – | – | 0.7 | 91 µL/min/mg | > 1000 µM | 5.16 | COc1ccc(N2CCc3ncnc(-c4cccc(C(=O)N5CCN(C(C)=O)CC5)c4)c3C2)cn1 |
| 6.52 | 5.97 | 8.40 | 5.67 | 5.40 | – | 7.82 | 7.80 | 2.9 | 41 µL/min/mg | 240 µM (≈ 122 µg/mL) | 7.36 | COc1ncc(N2CCc3ncnc(N[C@H]4CCN(C(=O)C5CCOCC5)C4)c3C2)cc1C(F)(F)F |
| 5.05 | < 5.04 | 6.88 | < 5.00 | < 5.00 | 5.27 | – | – | 2.2 | 35 µL/min/mg | > 1000 µM | 5.18 | CCC(=O)N1CC[C@H](Oc2ncnc3c2CN(c2ccc(OC)nc2)CC3)C1 |
| 5.05 | < 5.04 | 7.08 | 5.04 | < 5.00 | 6.43 | – | – | 2.2 | 197 µL/min/mg | > 1000 µM | 5.69 | COc1ccc(N2CCc3ncnc(-c4cccc(OC5CCN(C(C)=O)CC5)c4)c3C2)cn1 |
| 5.77 | < 5.04 | 7.57 | 5.59 | 5.51 | 6.88 | – | – | 3.1 | 160 µL/min/mg | 80 µM (≈ 36.1 µg/mL) | – | CCC(=O)N1CC[C@H](Oc2ncnc3c2CN(c2cnc(OC)c(C(F)(F)F)c2)CC3)C1 |
| 5.38 | 5.18 | 7.12 | – | 5.17 | 6.84 | 7.01 | 7.04 | 1.7 | 60 µL/min/mg | > 1000 µM | – | COc1ncc(N2CCc3ncnc(O[C@H]4CCN(C(=O)C5CCOCC5)C4)c3C2)cc1C |
| 5.69 | 5.48 | 7.52 | – | 5.01 | 6.45 | 7.04 | 7.13 | 2.6 | 22 µL/min/mg | > 1000 µM | – | COc1ncc(N2CCc3ncnc(N[C@H]4CCN(C(=O)C5CCOCC5)C4)c3C2)cc1C |
